Compounds with a hit are over-represented: about 2.1% of the library has one in this group of screens.
H9c2 protect: protects H9c2 cardiomyocytes from peroxide injury. H2O2 injury protection, ATPLite, 2 h. protection from H2O2 cell death, % at 20 µM. actives 0.63% (n = 360,000). AID 588492;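 active = compounds giving at least 50% protection of heart cells from peroxide-induced death in the single-dose screen, raw or plate-pattern-corrected value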;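 note: 0% = DMSO wells with peroxide and 100% = DMSO wells without peroxide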
HKDC1 inh: HKDC1 (human) hexokinase inhibition. Q2TB90. actives 0.16% (n = 340,000). inhibition, % at 20 µM. recombinant HKDC1, G6PDH/diaphorase resazurin coupled fluorescence;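 active = inhibition above about 35% when tested at 20 µM, limit read from the data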;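 note: plate controls were DMSO wells with enzyme for no effect and DMSO wells lacking enzyme for full effect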
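Test system: Recombinant HKDC1 (HK5) hexokinase enzyme, produced in-house | Input: HKDC1 at 5 µg/mL | Buffer or medium: Tris pH 8.0 buffer with MgCl2, Tween-20, BSA, BME | Schedule: 90 min reaction incubation at room temperature, dark | Technique: Resazurin-to-resorufin fluorescence via G6PDH and diaphorase coupling, 525/613 nm | Controls: DMSO wells with and without enzyme mix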
PfGluPho inh: PfG6PD (Plasmodium falciparum) enzyme inhibition | inhibition, % at 20 µM | actives 0.78% (n = 350,000) | PfGluPho enzyme, NADPH resazurin-diaphorase fluorescence;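 active = inhibition reaching at least a set limit at 20 µM in the primary screen, cut at about 59% in these data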;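 note: 0% = DMSO wells with substrate and 100% = DMSO wells lacking glucose-6-phosphate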
B2AR ag: activates human beta-2 adrenergic receptor causing internalization. P07550. Am2.2-beta2AR cells, FAP receptor internalization, flow cytometry. response, % (concentration not given with the values). actives 0.43% (n = 340,000). AID 504454;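 active = response above a set limit, near 3 SD of response in nonfluorescent compounds, cut at about 42% in these data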
UCH37 DUB inh: human UCH37 deubiquitinating enzyme inhibition; Q9Y5K5; purified proteasome/UCH37, Ub-AMC cleavage fluorescence; inhibition, % (no concentration beside the values); actives 0.33% (n = 330,000);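 active = mean inhibition over replicate wells above about 20%, limit read from the data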;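 note: 0% = compound-free wells with enzyme and 100% = wells lacking proteasome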
Target sequence (Q9Y5K5 whole entry, looked up): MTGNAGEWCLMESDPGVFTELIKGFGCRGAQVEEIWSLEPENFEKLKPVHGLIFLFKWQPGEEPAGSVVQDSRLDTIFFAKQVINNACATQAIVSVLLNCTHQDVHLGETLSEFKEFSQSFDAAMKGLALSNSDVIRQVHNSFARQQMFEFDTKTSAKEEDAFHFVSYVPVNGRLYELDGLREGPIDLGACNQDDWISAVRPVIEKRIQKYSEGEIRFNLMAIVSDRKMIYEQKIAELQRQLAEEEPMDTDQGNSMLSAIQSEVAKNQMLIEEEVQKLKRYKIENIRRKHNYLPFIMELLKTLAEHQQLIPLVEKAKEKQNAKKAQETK
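Signal – fluorescence, ex 355 nm, em 460 nm · System – Proteasome-bound UCH37 · Input – 0.15 nM proteasome as dispensed · Timing – 30 min preincubation with enzyme, 25 min cleavage at room temperature · Read-out basis – percent inhibition of cleavage signal versus uninhibited and no-proteasome wells · Medium – Tris-HCl pH 7.4 with ATP-MgCl2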
aDG glyco up: alpha-DG glycosylation activation. AID 624168. actives 0.22% (n = 360,000). Pro5-aDG cells, alpha-DG glycosylation AlphaScreen (IIH6); 0% Pro5, 100% B10-LARGE cell signal. activation, % at 10 µM;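 active = activation of at least 8% versus controls, or a plate z-score of at least 8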;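 note: Pro5 are CHO cells carrying HIG-tagged alpha-DG that lacks glycosylation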
aDG glyco conf: alpha-DG glycosylation activation, confirmation; shares compounds with aDG glyco up; Pro5-aDG cells, IIH6 AlphaLISA; scaled to LARGE-overexpressing B10 cells as 100%; AID 651671; activation, % at 10 µM (by protocol); actives 17% (n = 600);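 active = activation of at least 7% in one or more replicates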;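 note: cells exposed to compound for two days before detection; 0% = DMSO-treated Pro5 cells and 100% = DMSO-treated B10-LARGE cells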
An asterisk follows results filed as active; x = not tested or not shown.

SMILES | H9c2 protect | HKDC1 inh | PfGluPho inh | B2AR ag | UCH37 DUB inh | aDG glyco up | aDG glyco conf
CN1C(=O)c2cccc(NCCCN3C(=O)c4ccccc4C3=O)c2C1=O | 2 | -6 | -3 | -4 | -32 | 0 | x
O=C(NN=Cc1ccccn1)c1cc(-c2ccc(Cl)s2)[nH]n1 | x | x | x | x | 7 | x | x
CC(=O)Oc1c(Cl)cc(N(C(C)=O)S(=O)(=O)c2ccccc2)c2ccccc12 | 3 | 13 | 17 | 8 | 5 | 3.1* | 5.6*
CCc1ccc(C(CNC(=O)c2ccc3c(=O)n(-c4ccccc4F)c(=S)[nH]c3c2)N(C)C)cc1 (stereo not drawn) | 9 | 8 | 4 | -18 | -9 | 10* | 6.9*
Cc1cccc(C(=O)OC2CCCN(C)C2)c1C (stereo not drawn) | 7 | -8 | -4 | -1 | 3 | 0 | x
Nn1cnnc1NN=Cc1ccc(-c2ccccc2[N+](=O)[O-])o1 | x | x | x | x | 17 | x | x
CCOc1ccc(NC(=O)c2ccc(F)c(S(=O)(=O)N3CCN(c4ccccn4)CC3)c2)cc1 | -19 | -7 | -5 | 3 | 2 | 5.0* | 2.1*
CCN(C(=O)c1ccc(C(C)(C)C)cc1)c1nnc(Cn2nnc3ccccc32)s1 | -32 | 2 | 21 | -15 | 5 | 7.9* | 3
O=C(CNC(=O)c1ccc2c(c1)OCCO2)NN=Cc1ccc([N+](=O)[O-])cc1 | x | x | x | x | 4 | x | x
O=C1C2C3CCC(C3)C2C(=O)N1c1ccc(OS(=O)(=O)c2ccccc2)cc1 (stereo not drawn) | -5 | 2 | -20 | 2 | 2 | 2.8* | -1
Cc1[nH]ccc(=O)c1OCc1c(Cl)cccc1Cl | 3 | -1 | -7 | 0 | 2 | 0 | x
CC(=O)c1ccc(N2CCC(c3cc(-c4ccc(Cl)cc4Cl)n[nH]3)CC2)c([N+](=O)[O-])c1 | -17 | 1 | 13 | 0 | 6 | 8.8* | 6
CCOC(=O)/C(C#N)=C\N(C)C | 3 | -5 | 1 | 7 | 0 | 0 | x
O=C(Nc1ccc(OC(F)(F)F)cc1)c1ccc2nccnc2c1 | -15 | 0 | 36 | 11 | x | 5.5* | 0
O=C(Nc1ccncc1)c1ccc(-c2ccccc2)cc1 | -31 | -4 | 7 | 1 | -3 | 9.1* | 2
Cc1cccc(N2C(=O)CC(SC(=Nc3ccccc3)Nc3ccccc3)C2=O)c1 (stereo not drawn) | -1 | 1 | 23 | -13 | 0 | 1 | x
C=CCOc1ccc(C=NNC(=O)C(=O)N2CCCCCC2)cc1OC | x | x | x | x | 3 | x | x
Cc1nc(SCC(=O)Nc2cc(C(N)=O)cc(C(N)=O)c2)c2c(C)c(C)sc2n1 | 2 | 2 | 11 | 3 | 1 | 9.0* | 13*
Cc1ccc(C(=O)c2ccc(C)cc2)cc1 | -7 | -3 | 7 | 2 | 4 | 0 | x
CCNC(=S)NN=Cc1ccc(OCC(=O)Nc2ccc(OC)cc2)c(OC)c1 | x | x | x | x | -14 | x | x
C=CCOc1c(Cl)cc(CNCCC)cc1Cl | 6 | 0 | -14 | 8 | 3 | 0 | x
COC(=O)c1sc2nc(CSc3nc4ccc(C)cc4[nH]3)[nH]c(=O)c2c1C | 10 | -1 | -21 | 8 | x | 0 | x
CCn1cc(C(=O)N2CCCC(C(=O)c3ccc4ccccc4c3)C2)cn1 (stereo not drawn) | 1 | -6 | -13 | -1 | -17 | 5.5* | -1
COc1ccc(C(=O)NC(=S)N2CCCCC2)cc1 | 4 | -1 | 25 | -1 | 1 | 3.6* | -1
Cc1cc(C=NNC(=O)COc2cccc3cccnc23)c(C)n1-c1ccccc1 | x | x | x | x | -1 | x | x
SMILES | H9c2 protect | HKDC1 inh | PfGluPho inh | B2AR ag | UCH37 DUB inh | aDG glyco up | aDG glyco conf
CC(=NNC(=O)Cn1nc(C)c([N+](=O)[O-])c1C)c1ccco1 | x | x | x | x | 6 | x | x
Cc1ccc(NC(=O)c2cncc(Br)c2)c([N+](=O)[O-])c1 | 5 | -5 | -19 | -10 | 4 | 45* | -1
Cc1ccc2nsnc2c1NS(=O)(=O)c1c(C)ccc2nsnc12 | 4 | -2 | -8 | -2 | 10 | 0 | x
O=C1C(Cl)=C(NCc2ccco2)C(=O)c2ccccc21 | -20 | -29 | -109 | 2 | 6 | 11* | 10*
COCCN1CCC(CNCc2cn(-c3cc(C)ccc3C)nc2-c2ccccc2)C1 (stereo not drawn) | 3 | -9 | 13 | 10 | -1 | 7.8* | 8.6*
CCC1Nc2ncnc(N3CCc4ccccc4C3)c2N(Cc2ccc(Cl)cc2)C1=O (stereo not drawn) | 0 | 3 | 8 | 7 | 0 | 16* | 1
O=C(NC1CCc2ccccc21)c1cc(COc2ccc(F)cc2Cl)on1 (stereo not drawn) | -2 | 4 | 9 | 11 | 2 | 0 | x
CCc1ccccc1NC(=O)c1ccc([N+](=O)[O-])s1 | -8 | -10 | 3 | -10 | 3 | 13* | 1
O=C(O)c1cc(NC(=O)c2ccc(Cl)c([N+](=O)[O-])c2)cc(C(=O)O)c1 | -4 | -3 | 5 | -2 | 1 | 0 | x
O=C(NCCc1nc2ccccc2[nH]1)c1ccc(Cl)c([N+](=O)[O-])c1 | -4 | 16 | -10 | 13 | x | 0 | x
CC(=NNC(=O)Cc1ccc(F)cc1)c1ccc(F)cc1 | x | x | x | x | 1 | x | x

Screening data deposited in PubChem by several laboratories.
